MT stabilizer: microtubule stabilization, imaging screen; HeLa tubulin immunostaining HCS, 24 h; share of cells brighter than vehicle mean+2SD; % tubulin-high responders, % at 10 µM; 200,000 compounds, 0.83% hits;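 active = plate Z-score above 3 for both tubulin-high and condensed-nucleus cell shares, with cell loss under 80%, at 10 µM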;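 note: anti alpha tubulin signal scored within the nucleus-defined area of each cell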
b-catenin transl: beta-catenin nuclear translocation modulation; nuclear translocation activity, % at 5 µM; AID 1665; 190,000 compounds, 0.3% hits; HeLa beta-catenin nuclear translocation, immunofluorescence imaging;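 active = nuclear translocation activity above 50% at 5 µM, with a well cell count of 50 or more; inconclusive = wells under 50 cells across six images, flagged as toxic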;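 note: per-cell ratio of nuclear to cytoplasmic median beta-catenin stain intensity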
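System: Human HeLa cells, endogenous beta-catenin | Compound dosing: 5 µM primary, 0.02–20 µM confirmation | Timing: 24 h compound exposure at 37°C, 5% CO2 | Measured by: Fluorescence imaging of beta-catenin antibody stain plus DAPI | Read-out basis: % activation of per-cell nuclear versus cytoplasmic median beta-catenin signal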
BaF3 tox: counter-screen for JAK2V617F inhibitors: parental Ba/F3 viability inhibitors. CellTiter-Glo ATP luminescence. inhibition, % at 5.6 µM. 220,000 compounds, 1.1% hits. AID 1486;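 active = inhibition above a per-campaign cutoff, the mean inhibition of all tested compounds plus 3 SD, cut at about 27% in these data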
APP 5UTR inh: APP translation inhibition; 190,000 compounds, 0.82% hits; inhibition, % at 2 µM; SH-SY5Y APP 5'UTR-luciferase reporter, luminescence;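 active = inhibition above a set limit, derived from the sample mean plus 3 SD, cut at about 45% in these data; inconclusive = one replicate passes the limit while the other fails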
Ba/F3 V617F tox: reduce viability of Ba/F3 cells dependent on JAK2V617F. Ba/F3 EpoR-JAK2V617F viability, ATP luminescence. inhibition, % at 5.6 µM. 220,000 compounds, 1.1% hits. AID 1446;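 active = inhibition above the campaign mean plus 3 SD over all tested compounds, cut at about 24% in these data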;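 note: cytokine-independent growth of Ba/F3 cells driven by EpoR plus mutant JAK2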
Lmaj promast: inhibitors of Leishmania major promastigote growth | 200,000 compounds, 9% hits | AID 1063 | inhibition, % at 10 µM | Leishmania major promastigotes, resazurin fluorescence viability; in the data active = inhibition above about 50%;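 note: promastigotes grown with compound for 44 hours at 28 °C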
Lmaj promast 1uM: inhibitors of Leishmania major promastigote growth, repeat at 1 uM. shares compounds with Lmaj promast. L. major promastigote growth, resazurin fluorescence, 48 h. inhibition, % at 1 µM. 1,100 compounds, 13% hits. AID 1258;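 active = inhibition above about 50% in both repeat tests, limit read from the data; inconclusive = one repeat under the set limit, the other over it; inactive = both repeats under the set limit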
Large screens that a line does not name were inactive (follow-up assays come after a bar, where shown). This is a sample that favours compounds with a hit; in the whole collection about 9.6% have one here.

CCN(CC)C(=O)c1sc(N)c(C#N)c1C	none
COc1cccc2c(SCC(=O)N/N=C/c3ccccc3)cc(C)nc12	none
O=C(OCc1ccccc1)N1CCOCCOCCN(C(=O)OCc2ccccc2)CCOCCOCC1	Lmaj promast 61 (no result: b-catenin transl) | Lmaj promast 1uM inactive
CCOC(=O)c1ccc(NC(=S)N2CCSC2c2ccc(Cl)cc2)cc1 (configuration not stated)	Lmaj promast 60 | Lmaj promast 1uM inactive
O=C(c1ccc(Cn2c(=O)[nH]c3ccccc3c2=O)cc1)N1CCN(c2ccccc2)CC1	Lmaj promast 94 (no result: b-catenin transl) | Lmaj promast 1uM inactive
CCCCCCc1cc2cc(C(=O)Nc3ccccc3)c(=O)oc2cc1O	Lmaj promast 86.2 | Lmaj promast 1uM inactive
Cc1[nH]c2ccccc2c1N=Nc1ccccc1C(=O)O	Lmaj promast 68 | Lmaj promast 1uM inactive
COc1ccc(C(=O)/C=C/c2ccccc2)c(OC)c1	Lmaj promast 66.1 | Lmaj promast 1uM inactive
O=C(NCCC(c1ccccc1)c1ccccc1)c1ccc(Br)o1	Lmaj promast 58.6 | Lmaj promast 1uM inactive
c1ccc(-c2nc3nonc3nc2-c2ccccc2)cc1	Lmaj promast 84.0 | Lmaj promast 1uM inactive
COc1ccc2nc(/C=N/NC(=O)[C@@H]3CCCN3C(=O)OC(C)(C)C)ccc2c1	none (no result: MT stabilizer, APP 5UTR inh, Lmaj promast)
COc1ccc(NC(=O)Nc2cccs2)cc1Cl	none
COc1ccc(CC2(CO)CCN(Cc3cnn(C)c3C)CC2)cc1	none
CC(=O)Nc1ccc(S(=O)(=O)NCCSCc2ccccc2Cl)cc1	Lmaj promast 68 | Lmaj promast 1uM inactive
COc1ccc(NC(=S)N(CCCN2CCOCC2)Cc2cn(C)c3ccccc23)cc1	none
CC[n+]1c(/C=C/C=C/N(C(C)=O)c2ccccc2)sc2cc(OC)ccc21	MT stabilizer 73, b-catenin transl 165, Lmaj promast 88 | Lmaj promast 1uM inactive
CCOC(=O)c1c(C)nc2cc(C)cc(C)n12	none
Cc1ccc(-c2onc3ccc(C=O)cc23)cc1	Lmaj promast 81 (no result: b-catenin transl) | Lmaj promast 1uM inactive
CC(=O)Oc1ccc2ccccc2c1C(NC(=O)Cc1ccccc1)c1ccccc1Cl (configuration not stated)	Lmaj promast 55 | Lmaj promast 1uM inactive
CCCNC(=O)OCCC12CC3CC(CC(C3)C1)C2	Lmaj promast 97 | Lmaj promast 1uM inactive
CCOC(=O)c1ccc(NC(=S)N2CCSC2c2ccc(OC)cc2)cc1 (configuration not stated)	none
COc1cc(CNn2nnnc2N)cc(Br)c1OCC(=O)NC(C)(C)C	none
O=C(COc1cccnc1[N+](=O)[O-])Nc1ccc2c(c1)OC(F)(F)O2	none
O=C(O)c1cc2c(s1)-c1ccccc1CC2	Lmaj promast 53.0 | Lmaj promast 1uM inactive
Cc1ccc(O)c(-c2cc(-c3ccccc3C)[nH]n2)c1	Lmaj promast 55 (no result: b-catenin transl) | Lmaj promast 1uM inactive
COc1ccc(-c2cc3nc(-c4ccccc4)cc(N4CCC5(CC4)OCCO5)n3n2)cc1	Lmaj promast 80 | Lmaj promast 1uM inactive
Cc1ccc(S(=O)(=O)ON=C2CCN(S(=O)(=O)c3ccccc3)CC2)cc1	none (no result: b-catenin transl)
CCOC(=O)c1sc(=S)sc1SCc1cccc(C(F)(F)F)c1	Lmaj promast 61 | Lmaj promast 1uM inactive
C/C=C/C(=O)N1CC2(CC(c3cccc(NC(=O)COc4ccc(Cl)cc4)c3)=NO2)C[C@@H]1C(N)=O (some centres not stated)	none (no result: MT stabilizer, BaF3 tox, APP 5UTR inh, Ba/F3 V617F tox, Lmaj promast)
CCSc1nc(C)nc2sc(C)c(C)c12	none (no result: MT stabilizer, APP 5UTR inh, Lmaj promast)
CCOC(=O)Cc1csc(NC(=O)CCCCCN2C(=O)c3ccccc3C2=O)n1	none
COC(=O)CS(=O)(=O)c1nnc([C@H](Cc2ccccc2)NC(=O)OC(C)(C)C)o1	Lmaj promast 101 | Lmaj promast 1uM inactive
Cn1c(=O)cc(OCC(=O)N2CCCc3ccccc32)c2ccccc21	none
CCS(=O)(=O)c1ccc(C(=O)Nc2ccccc2OC)c(Cl)c1Cl	none
O=C(Nc1cccc(Cl)c1Cl)c1ccc(-c2ccccc2)cc1	none
CCN1CCN(C(=O)c2ccc(N3CC4CC(C3)c3cccc(=O)n3C4)c([N+](=O)[O-])c2)CC1 (configuration not stated)	none
O=C(NN1C(=O)c2ccccc2NC1c1ccoc1)c1ccc([N+](=O)[O-])cc1 (configuration not stated)	none
CCc1nc2ccccc2c2nc3ccccc3n12	Lmaj promast 87 (no result: b-catenin transl) | Lmaj promast 1uM inactive
Cc1ccc(-c2cc3cccc[n+]3cc2-c2ccc(C)cc2)cc1	BaF3 tox 78.8, Ba/F3 V617F tox 95.7, Lmaj promast 100.3 | Lmaj promast 1uM 91.0
COC(=O)c1cc(C)sc1NC(=O)C1CC(=O)NN1Cc1ccccc1 (configuration not stated)	Lmaj promast 95.4 | Lmaj promast 1uM inactive
CN1C(=O)C(c2nnc(Nc3cccc4ccccc34)s2)C2CC1(C)Oc1ccccc12 (configuration not stated)	Lmaj promast 71.7 | Lmaj promast 1uM inactive
COc1ccc(OC)c(C(=O)/C=C/c2ccccc2C(F)(F)F)c1	Lmaj promast 75.0 (no result: b-catenin transl) | Lmaj promast 1uM inactive
NS(=O)(=O)c1ccc(CNC(=O)CCSCCC(=O)NCc2ccc(S(N)(=O)=O)cc2)cc1	none
O=C(NNC(=O)C12CC3CC(CC(C3)C1)C2)c1ccccn1	none (no result: MT stabilizer, APP 5UTR inh, Lmaj promast)
CCOc1ncccc1C(=O)Nc1ncc(C)s1	none
Cc1ccccc1NC1=C/C(=N\S(=O)(=O)c2cccs2)c2ccccc2C1=O	Lmaj promast 100.5 | Lmaj promast 1uM 96.9
COc1ccc(Cl)cc1NC(=S)N(Cc1cccnc1)Cc1ccco1	none
O=C(NN1C(=O)c2ccccc2NC1c1ccco1)c1ccccc1 (configuration not stated)	none
CC(=O)c1c(-c2ccc(C)cc2)nc2c3ccccc3ccn12	Lmaj promast 59 | Lmaj promast 1uM inactive
COc1cccc(CN(C)C(=O)c2csc3c2CCCC3)c1OC	none
COc1ccccc1CNc1nc2ccccc2n1CCN1CCCCC1	Lmaj promast 61 | Lmaj promast 1uM inactive
CCOC(=O)c1c(CSC(=N)N)n(-c2ccc(C)cc2)c2cc(Br)c(OC(C)=O)cc12	Lmaj promast 53 (no result: b-catenin transl) | Lmaj promast 1uM inactive
CC(C)C(Nc1ccc(S(=O)(=O)N2CCOCC2)cc1[N+](=O)[O-])C(=O)O (configuration not stated)	none
COCCNC(=O)C1=C(N)C(C(=O)Nc2ccc(C)c(S(=O)(=O)N3CCCCC3)c2)SC1=Nc1ccc(C)cc1C (configuration not stated)	none (no result: b-catenin transl)
O=C1/C(=C/c2ccc(O)cc2)SC(=S)N1Cc1cccnc1	Lmaj promast 60 | Lmaj promast 1uM inactive
CCOc1ccc(-c2noc(-c3cccnc3)n2)cc1OC	Lmaj promast 70.8 | Lmaj promast 1uM inactive
CC(=O)NNC(=O)c1cc2sccc2s1	none (no result: MT stabilizer, APP 5UTR inh, Lmaj promast)
Cc1nc2c(-c3ccc(Cl)cc3)c(C)[nH]n2c(=O)c1Cc1ccccc1	BaF3 tox 41, Ba/F3 V617F tox 31, Lmaj promast 99 | Lmaj promast 1uM inactive
CCOC(=O)CSc1nc2ccccc2c(=O)n1C1CCCC1	none (no result: b-catenin transl)
Cc1ccc(C(=O)CSc2nnc(N)s2)c(C)c1	none

Screening results as filed in PubChem BioAssay.
